Measurements: BindingDB's records for doi:10.1021/np800692t (Chinese Academy of Sciences, 2010)

Target: Signal transducer and activator of transcription 3 (Homo sapiens, UniProt P40763)
Test: Inhibition of STAT3 by Western blotting
Method in brief: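 Phosphotyrosine Stat3 levels in treated cells, tested up to 10 µM. Cells washed in ice-cold PBS, lysed in SDS sample buffer, equal protein run on SDS-PAGE and transferred to PVDF. Blots blocked in 5% nonfat milk/TBST, then phospho-Stat3 and β-tubulin antibodies at 4 °C overnight, secondary 2 h room temperature, ECL detection. IC50 derived.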

Sequence of Signal transducer and activator of transcription 3 (P40763 whole entry): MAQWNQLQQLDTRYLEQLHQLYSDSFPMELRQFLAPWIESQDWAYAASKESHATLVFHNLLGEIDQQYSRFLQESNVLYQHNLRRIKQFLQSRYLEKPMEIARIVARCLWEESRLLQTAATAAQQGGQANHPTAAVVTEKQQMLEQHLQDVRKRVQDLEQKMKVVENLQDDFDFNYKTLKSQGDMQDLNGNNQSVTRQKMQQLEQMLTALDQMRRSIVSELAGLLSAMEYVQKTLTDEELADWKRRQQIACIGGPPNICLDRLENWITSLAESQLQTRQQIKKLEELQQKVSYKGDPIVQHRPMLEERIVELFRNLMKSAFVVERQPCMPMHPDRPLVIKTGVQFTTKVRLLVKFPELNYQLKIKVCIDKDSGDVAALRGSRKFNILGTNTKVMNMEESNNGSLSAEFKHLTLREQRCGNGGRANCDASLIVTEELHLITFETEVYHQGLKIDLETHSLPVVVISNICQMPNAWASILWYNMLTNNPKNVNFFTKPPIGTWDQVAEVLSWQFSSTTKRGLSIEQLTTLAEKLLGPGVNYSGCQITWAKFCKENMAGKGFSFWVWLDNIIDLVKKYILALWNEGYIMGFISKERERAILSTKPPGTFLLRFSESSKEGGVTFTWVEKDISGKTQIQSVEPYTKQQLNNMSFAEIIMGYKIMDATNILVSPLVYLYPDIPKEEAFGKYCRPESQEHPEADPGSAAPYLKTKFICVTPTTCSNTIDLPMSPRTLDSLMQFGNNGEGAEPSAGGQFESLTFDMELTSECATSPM

`CC(=O)OC(C)(C)/C=C/C(=O)[C@](C)(O)[C@H]1[C@H](O)C[C@@]2(C)[C@@H]3CC=C4[C@H](C[C@H](O)C(=O)C4(C)C)[C@]3(C)C(=O)C[C@]12C` [CUCURBITACIN B] showed an IC50 of 3000 nM.
